Assay outcomes as filed in PubChem.
Rows were chosen to be rich in hits. Some 3.5% of all compounds tested hit in one or more screens of this group.
MrgX1 allo act = allosterically activates human MrgX1 receptor signaling | Q96LB2 | MrgX1-HEK293, Fluo-4 calcium flux, FDSS; hits give high values | B-score at 10 µM | hit rate 0.63% among 310,000;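 active = plate-corrected calcium response at least 3 library SD above typical, normal starting fluorescence, not activating the receptor alone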;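 note: compound read alongside a low EC10 to EC30 dose of BAM8-22 agonist; peak minus trough fluorescence over baseline measured at the second addition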
Target sequence (Q96LB2 whole entry, looked up): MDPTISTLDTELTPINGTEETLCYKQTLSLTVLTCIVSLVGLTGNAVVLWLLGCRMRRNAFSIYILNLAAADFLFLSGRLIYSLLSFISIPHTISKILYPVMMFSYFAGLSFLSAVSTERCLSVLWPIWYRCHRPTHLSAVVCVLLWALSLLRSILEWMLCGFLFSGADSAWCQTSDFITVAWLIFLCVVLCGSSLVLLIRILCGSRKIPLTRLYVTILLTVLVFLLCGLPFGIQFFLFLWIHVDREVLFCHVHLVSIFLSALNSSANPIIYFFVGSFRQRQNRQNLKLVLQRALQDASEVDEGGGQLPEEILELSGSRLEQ
MrgX1 ag = agonists of human MrgX1 receptor | Q96LB2 | MrgX1-HEK293 cells, Fluo-4 calcium fluorescence, agonist mode; hits give high values | B-score at 10 µM | hit rate 0.44% among 310,000 | AID 588627;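 active = calcium response B-score plate-corrected fluorescence ratio at least 3 library SD, with starting fluorescence B-score inside 5 SD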
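System – MrgX1-expressing HEK293 cells · Incubation – cells plated overnight, dye loaded 0.5 h 37 °C, 0.5 h room temperature · Technique – kinetic Fluo-4 NW fluorescence of intracellular calcium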
MrgX1 antag = blocks BAM8-22 activation of human MrgX1 receptor; MRGX1-HEK293 calcium flux, Fluo-4, BAM8-22 antagonism; hits give low values; Q96LB2; B-score at 10 µM; hit rate 1.3% among 310,000;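 active = calcium-response B-score plate-corrected more than 3 library SD below zero, starting fluorescence within 5 deviations, no agonist response on first addition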;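 note: peak minus trough fluorescence over baseline after final BAM8-22 challenge near maximal dose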
RGS4 act = potentiators or activators of RGS4; HEK293 M3R/inducible RGS4, carbachol calcium flux Fluo4; hits give low values; B-score at 10 µM; hit rate 0.92% among 310,000; AID 463111;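 active = B-score of the integrated calcium signal more than 4 SD below the library mean, with starting fluorescence not abnormally high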;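 note: negative B-score means reduced calcium response which marks RGS4 activation or potentiation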
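Detection: kinetic calcium fluorescence imaging with Fluo4-AM dye, 2 µM / Material: HEK293 cells with stable M3R and inducible RGS4 / Schedule: recording 10 s baseline at 1 Hz, 100 s post-agonist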
RGS4 inh = human RGS4 inhibition | P49798 | B-score at 10 µM | HEK293 M3R/RGS4 inducible, Fluo-4 calcium flux; hits give high values; triggered by carbachol at its EC20 | hit rate 0.45% among 310,000;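 active = B-score, a plate-corrected calcium signal, over three deviations above library mean, with baseline fluorescence within five deviations of library mean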;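 note: RGS4 expression induced by doxycycline in cells with stable M3 receptor; B-score is computed from the integrated fluorescence ratio over baseline after carbachol; higher B-score means a larger calcium signal and so more RGS4 inhibition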
Target sequence (P49798 whole entry, looked up): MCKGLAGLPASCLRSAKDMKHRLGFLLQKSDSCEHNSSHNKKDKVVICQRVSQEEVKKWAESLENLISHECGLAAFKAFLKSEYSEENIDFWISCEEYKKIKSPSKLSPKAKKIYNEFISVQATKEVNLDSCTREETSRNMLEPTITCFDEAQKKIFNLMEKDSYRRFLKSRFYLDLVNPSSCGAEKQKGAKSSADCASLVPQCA
* hit, by the source's call; i = inactive; . = no result shown.

SMILES	MrgX1 allo act	MrgX1 ag	MrgX1 antag	RGS4 act	RGS4 inh
CC(=O)Nc1cc(C(=O)N2CCc3ccccc3C2)ccc1Sc1ccc(Cl)cc1	i	i	i	-8*	i
Cc1ccccc1NC(=O)CSc1ccncc1	i	i	i	i	i
CCc1ccc(CN2CCC(Oc3ccc(C(=O)N4CCCCC4)cc3)CC2)cc1	i	i	i	-7.2*	i
COc1ccc(C2=NOC(Cn3nc(C(=O)NCC4CC4)cc3-c3ccccc3)C2)cc1 (stereo unspecified)	7.9*	i	i	i	i
O=C(O)/C=C/C(=O)c1ccc2c(c1)CCc1ccccc1-2	i	i	-5.2*	i	i
OC(CNC1CCCCC1)COCCOc1ccc(Br)cc1 (stereo unspecified)	i	i	-9.2*	i	i
COc1ccc(OCC(=O)N2CCN(C(=O)COc3ccc(Br)cc3)CC2)cc1	i	i	-4.8*	i	i
Cc1ccc(Cl)cc1N1CCN(S(=O)(=O)c2cc3c(cc2C)NC(=O)CO3)CC1	i	i	i	i	i
CCCCCCSc1ccc([C@H]2N[C@@](Cc3ccccc3)(C(=O)OC)[C@H]3C(=O)N(C)C(=O)[C@@H]23)cc1OC	i	i	i	i	i
CCCn1cc(CN2CCC(n3nccc3NC(=O)CCOc3ccccc3)CC2)c(C)n1	i	i	i	i	i
O=c1ccc(-c2ccc(S(=O)(=O)Nc3cccc([N+](=O)[O-])c3)s2)n[nH]1	i	i	i	i	i
C/C(=N\OC(=O)NC(C)C)c1sc(-c2ccc(Cl)cc2)nc1C	17*	i	i	i	i
COc1cc(/C(C)=C/c2ccccc2)c2c(c1)oc1ccccc12	9*	i	i	i	i
Cc1ccc(C(=O)Sc2cccccc2=O)cc1	i	49*	i	i	i
CCOc1cc(C(=O)NC(=S)Nc2nc(C)cc(C)n2)cc(OCC)c1OCC	i	i	i	i	i
COc1ccc(/C=N/NC(=O)c2ccc[nH]2)cc1	i	i	i	i	i
CC(C)c1ccc(/C=C/C(=O)NCc2ccc(S(N)(=O)=O)cc2)cc1	i	i	-6.8*	i	i
CCCCN(CCCC)c1nc2ccccc2nc1C(C#N)C(=O)NCCCOC (stereo unspecified)	i	i	i	-9.5*	i
CCc1ccccc1NC(=O)c1cccc(NC(=O)/C=C/c2ccco2)c1	i	i	i	i	i
O=C(C[n+]1cccc(Br)c1)c1ccc(-c2ccccc2)cc1	i	i	i	-7*	i
O=C1c2cccc3cc([N+](=O)[O-])cc(c23)C(=O)N1CCN1CCCC1	.	.	.	i	i
Cc1ccc(C(=O)C[n+]2cc(Br)cc(Br)c2)cc1	15*	i	i	i	i
COc1ccc2c(c1)C=C(CN1CCN(C3CCCC3)C(CCO)C1)CO2 (stereo unspecified)	i	i	i	-7*	i
CCN(CC)C(=O)CSC(Nc1ccc(F)cc1)=C(C#N)C#N	i	44*	i	i	i
COc1cc(/C=C2/C(=N)N3C(=NC2=O)SN=C3S(C)(=O)=O)ccc1OS(=O)(=O)c1ccccc1	28*	i	i	i	i
SMILES	MrgX1 allo act	MrgX1 ag	MrgX1 antag	RGS4 act	RGS4 inh
O=C(CN1C(=O)/C(=C/c2c(F)cccc2Cl)Oc2ccccc21)NCc1ccco1	i	i	-6.6*	i	i
COC(=O)Cc1nc(Nc2ccccc2)sc1C	i	i	i	i	i
Cc1cccc(NC(=S)NNC(=O)COc2ccc(Cl)cc2Cl)c1	10*	i	i	i	i
CC1=C(C(=O)OC2CCCCC2)C(c2ccc(F)cc2)NC(=O)N1 (stereo unspecified)	i	i	i	i	i
COc1cc(/C=C(\C#N)c2nc3ccccc3[nH]2)cc(OC)c1O	i	44*	i	i	i
CC(=O)c1c(C)[nH]c(C(=O)COC(=O)c2cc(S(=O)(=O)N(C)c3ccccc3)ccc2Cl)c1C	i	i	i	i	i
O=C(/C=C/c1ccc(OC2CSC2)cc1)c1ccccc1	i	i	i	-7.5*	i
CCOc1cc(/C=C2/C(=N)N3C(=NC2=O)SN=C3S(C)(=O)=O)ccc1OC(=O)c1ccco1	13*	i	i	i	i
O=C(COc1ccccc1)NNC(=S)NC(=O)c1ccc(Cl)cc1Cl	i	98*	i	i	i
Cc1ccc(CCNC(=O)C2CCN(S(=O)(=O)c3ccc4nc5c(c(C(=O)O)c4c3)CCCC5)CC2)cc1	i	i	i	i	i
S=C(NCc1ccccc1)N1CCN(C2CCCCC2)CC1	i	i	i	i	i
Cc1ccc(OCC(=O)NNC(=O)C2CC(=O)N(c3ccc4c(c3)OCCO4)C2)cc1 (stereo unspecified)	i	i	i	i	i
CCN=C1S/C(=C\c2ccc(OCC)c(OC)c2)C(=O)N1CC	i	i	-5.1*	i	i
CCc1ccc(N2CC(C(=O)Nc3ccc(F)cc3)CC2=O)cc1 (stereo unspecified)	i	i	i	i	i
CCOc1cccc2c1OC(c1cc(OC)c(OC)c(OC)c1)N1N=C(c3ccc(C)o3)CC21 (stereo unspecified)	i	i	-5.8*	i	i
OCCN1C[C@H](O)[C@@H](O)[C@H](O)[C@H]1CO	i	i	-9.5*	i	i
O=C(NCCN1CCOCC1)c1ccc2c(c1)N(Cc1ccccc1)C(=O)CS2	i	i	i	i	i
Cc1cc(-c2ccccc2)nc(N/N=C/c2ccc(O)cc2O)n1	i	i	i	-7.2*	i
Cc1c(C)c2ccc(OCC(=O)Nc3ccc(S(N)(=O)=O)cc3)c(C)c2oc1=O	i	i	i	i	i
O=C1Oc2ccccc2C(=O)/C1=C\N1CCN(c2ccccc2)CC1	i	i	i	i	i
O=C(Nc1ccccc1Cl)NC1CCCCCCC1	i	i	i	i	i
Cc1ccc(N(CC(=O)NCc2ccc3c(c2)OCO3)S(=O)(=O)c2c(C)noc2C)cc1	i	i	i	i	i
COc1ccccc1N(CC(=O)NC1CCCC1)C(=O)CNC(=O)c1cccs1	i	i	i	i	i
CC(=O)/C(N=Nc1cc2c(c([N+](=O)[O-])c1C)C(C)(C)CC2(C)C)=C(\C)O	9.4*	i	i	i	i
COc1cc(-c2noc(C)c2/C=C/c2ccc(C(=O)O)cc2)cc(OC)c1OC	i	i	i	i	i
CCOc1ccc(CCNC(=O)COC(=O)/C=C/c2ccccc2OC)cc1OCC	16*	i	i	i	i
